Sampled rows, rich in hits. Any-hit rate of the full collection: about 3.7%.
MT stabilize HCS: microtubule stabilizers in HeLa cells | HeLa tubulin immunostaining HCS, 24 h; share of cells brighter than vehicle mean+2SD | % tubulin-high responders, % at 10 µM | hit rate 0.83% among 200,000 | AID 2205;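 active means plate Z-score above 3 for both tubulin-high and condensed-nucleus cell shares, with cell loss under 80%, at 10 µM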;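 further: anti alpha tubulin signal scored within the nucleus-defined area of each cell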
ROMK mod: modulators of human ROMK potassium channel; Tet-inducible ROMK, thallium flux fluorescence; actives lie on both sides; B-score at 10 µM; hit rate 2% among 130,000;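 active means signal ratio slope over the read window, or its plate-corrected B-score, at least 3 SD from the plate mean, either direction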;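 further: B-score of the F/F0 ratio slope over 7 to 12 s after thallium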
bCat nuc transl: alters nuclear translocation of beta-catenin in HeLa cells | hit rate 0.3% among 190,000 | AID 1665 | nuclear translocation activity, % at 5 µM | immunofluorescence imaging;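 active means nuclear translocation activity above 50% at 5 µM, with a well cell count of 50 or more; inconclusive means wells under 50 cells across six images, flagged as toxic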;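 further: per-cell ratio of nuclear to cytoplasmic median beta-catenin stain intensity; plate controls were DMSO negative control for no effect and GSK-3 inhibitor IX positive control for full effect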
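Assay system: human HeLa cells, native beta-catenin; doses: 5 µM primary, 0.02–20 µM confirmation; incubation: compound treatment 24 h, 37°C, 5% CO2; technique: fluorescence imaging of beta-catenin antibody stain plus DAPI; measure: % activation, nuclear-to-cytoplasmic median beta-catenin signal ratio per cell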
KCC2 mod: modulators of human KCC2 chloride dependent transport; Q9H2X9; KCC2 cells, thallium flux FluoZin-2 fluorescence; B-score of Tl+ flux slope (higher = more flux/activation; lower = inhibition) at 10 µM; hit rate 2.2% among 190,000; AID 1456;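 active means thallium flux slope and its plate-corrected score both differing from the plate sample mean at a set confidence after two filtering rounds, in either direction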;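 further: slope of fluorescence scaled to starting intensity during 10 to 20 s after thallium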
Redox H2O2 prof: compounds producing H2O2 with reducing agent – biochemical, NIH compound library profiling, artefact control for MLSCN library redox annotation, primary screen; DTT-dependent redox cycling H2O2, phenol red/HRP absorbance; 100% = 100 µM peroxide control, 0% = buffer; activation, % at 10 µM; hit rate 0.03% among 200,000;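 active means activation of at least 50% relative to the plate's high and low controls in the primary single-dose screen; inactive means activation below 50%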;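 further: compound incubated with DTT at 0.8 mM final as the reducing agent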
* marks the source's active call; other numbers are inactive results; ? = inconclusive; nt = not tested or not shown.

SMILES | MT stabilize HCS | ROMK mod | bCat nuc transl | KCC2 mod | Redox H2O2 prof
O=C(Nc1ccccc1N1CCCCC1)c1ccc(-c2ccc(Cl)cc2)o1 | 29* | 0.48 | 64* | 0.26 | 3
COC(=O)c1c(NS(=O)(=O)c2ccc(C)cc2)sc2c1CCC(C)C2 (configuration not stated) | 4 | nt | 0 | 16* | 0
CCCc1[nH]n(-c2ccc(F)cc2)c(=O)c1C=Nc1cccc(F)c1 | 17* | nt | 36 | 1.4 | 0
O=C1NC(=S)S/C1=C\c1coc2ccccc2c1=O | 2 | -4.6* | 0 | nt | -1
CNCC/C=C1/c2ccccc2CSc2ccccc21 | 5 | -4.9* | ? | -0.18 | 0
O=Nc1c(O)n(Cc2ccccc2)c2ccccc12 | nt | nt | 1 | -0.35 | nt
CC1=C([N+](=O)[O-])C(c2ccccc2C(F)(F)F)NC(=O)N1C (configuration not stated) | nt | nt | -1 | 0.84 | nt
CCOC(=O)c1csc(COc2ccc(OC)cc2)n1 | nt | 1.2 | 0 | -0.71 | nt
Cc1cccc(/C=c2\s/c(=C\C(=O)C(C)(C)C)[nH]c2=O)c1 | 19 | nt | 3 | 12* | 3
CC(C(=O)N1CCc2ccccc21)N1CCc2ccccc2C1 (configuration not stated) | 2 | nt | 2 | -0.017 | 2
Cc1c(C(=O)N/N=C/c2ccc(Cl)cc2)[nH]c2ccc(Cl)cc12 | 6 | 0.54 | 119* | 2.5 | 0
O=C(N/N=C/c1ccc2c(c1)OCO2)c1sc2cc(Cl)ccc2c1Cl | 19* | nt | -1 | -0.16 | 1
CCOCCCNC(=O)C(c1ccccc1)N(Cc1ccc2c(c1)OCO2)C(=O)c1ccccc1O (configuration not stated) | 4 | -0.13 | -1 | -1.6 | -2
O=C(Nc1nc(-c2ccccn2)cs1)c1ccco1 | 3 | 0.34 | 0 | 0.24 | -1
CCCOc1ccc(C(=O)NNC(=S)NC(=O)CC)cc1 | 3 | 0.85 | 0 | 6.9* | -1
CN(Cc1ccccc1)C(=O)COC(=O)c1cncc(Br)c1 | 1 | nt | 5 | -0.88 | 0
O=C(Nc1nc(-c2ccc(-c3ccccc3)cc2)cs1)C1CCCO1 (configuration not stated) | 42* | 0.24 | nt | 0.47 | 0
COc1ccccc1N1CCN(C(=O)c2cc(-c3ccc(C)cc3)on2)CC1 | 4 | -1.4 | 2 | -0.4 | 1
O=C(Nc1ccc(O)cc1)c1cccc(Oc2ccc([N+](=O)[O-])cc2)c1 | 37* | 0.11 | 6 | -0.81 | 0
O=C(NCC1CCCN(Cc2ccc3nonc3c2)C1)c1ccc(F)cc1 (configuration not stated) | 4 | 0.38 | 2 | -0.21 | 0
O=C(Nc1ccccc1C(=O)O)/C(=C/c1ccc([N+](=O)[O-])cc1)NC(=O)c1ccc(Br)o1 | 3 | 0.43 | -2 | -0.01 | 0
Cc1nc(SCC(=O)N2c3ccccc3Sc3ccccc32)n[nH]1 | 1 | -0.46 | nt | -0.21 | 1
COC(=O)c1ccc2nc(C)cc(Nc3ccc(N(C)C)cc3)c2c1 | 2 | 0.31 | -1 | -0.5 | 0
COc1cc(NS(=O)(=O)c2ccc(C)cc2C)cc(OC)c1OC | 22* | -2.1 | 7 | -0.31 | 2
C=CCn1c(O)c(N=NC(=O)CNC(=O)c2ccco2)c2ccccc21 | 12* | 0.35 | -1 | -0.14 | 0
SMILES | MT stabilize HCS | ROMK mod | bCat nuc transl | KCC2 mod | Redox H2O2 prof
CCCCOn1c(C)c(C(=O)OCC)c2c3nonc3ccc21 | 1 | nt | nt | -3.5* | 2
CCOC(=O)c1c(C)n(C)c2ccc(OC)c(NC(=O)CN3CCSCC3)c12 | 3 | 0.96 | 3 | 1.7 | 0
Cc1nn(C)cc1C(C(=O)NC1CCCCC1)N(Cc1ccc(F)cc1)C(=O)c1cnccn1 (configuration not stated) | 4 | 0.65 | 0 | -0.77 | -1
Cc1ccc2oc(=O)c3cc(C(=O)N4CCN(C(=O)c5ccco5)CC4)sc3c2c1 | 3 | nt | -1 | -2.5* | 0
CC(C)c1csc(CN2CCCC(CCC(=O)NCc3ccccc3F)C2)n1 (configuration not stated) | 25* | -0.074 | 3 | nt | -1
C=CS(=O)(=O)c1sc(Cl)c(N2CCOCC2)c1[N+](=O)[O-] | 2 | -8.6* | 0 | -3.6* | 2
COc1ccc([C@@H]2[C@H]3C(=O)N(c4cccc(C(F)(F)F)c4)C(=O)[C@H]3ON2C)cc1 | 2 | nt | -2 | 0.16 | -7
O=C1OC(c2ccc3c(c2)OCO3)N(C(=O)c2ccc(Cl)c(Cl)c2)c2ccccc21 (configuration not stated) | 2 | 0.53* | 0 | -0.13 | 0
Cc1ccc(-c2cc3ncc(C#N)c(N)n3n2)cc1 | 5 | -0.017 | 1 | 0.044 | 0
CC1(C)CC(c2nc(-c3ccc([N+](=O)[O-])cc3)cs2)CCO1 (configuration not stated) | 2 | 0.5 | -1 | -0.31 | -1
O=C(NC(=S)Nc1ccccc1)c1ccc(-c2ccccc2)cc1 | 1 | 0.11 | 0 | 1.7 | 0
COc1ccc(/C=N/NC(=O)c2ccccc2Cl)cc1CSc1nc2ccccc2s1 | 17 | nt | 332* | -0.25 | -11
CC(=O)/C(=C/c1ccc(N(C)C)cc1)C(=O)c1ccccc1 | 5 | 1.9 | 1 | 0.69 | 0
CN1CCN(c2ccccc2/C=N/NC(=O)c2cccnc2)CC1 | nt | nt | 7 | 0.036 | nt
O=C(N/N=C/c1ccncc1)c1ccc(COc2cccc3cccnc23)cc1 | 8 | -0.81 | 2 | -2.7 | -2
CCn1c2ccccc2c2cc(/C=N/NC(=O)c3ccc(O)cc3)ccc21 | 17* | 0.027 | 52* | -0.36 | 1
Cc1ccc(S(=O)(=O)N2c3ccccc3CC2C)cc1 (configuration not stated) | 13* | -0.39 | 44 | 0.00045 | -1
COc1ccc(CC(=O)Nc2nc(-c3cc(OC)ccc3OC)cs2)cc1 | 3 | -0.85 | -1 | 0.42 | -1
Cc1ccc(Cl)cc1N1CCN(C(=O)CN2C(=O)c3cccc4cccc2c34)CC1 | 3 | -2.8* | 0 | -0.43 | 0
COc1ccccc1NC(=O)c1cnc(Nc2ccccc2OC)c2ccccc12 | 35* | 0.12 | 118* | 0.77 | 0
O=C1NC(=O)/C(=C\c2ccccc2Oc2ccc(F)c(F)c2)S1 | 1 | nt | 5 | -4.3 | 4
Cc1cc(C)nc(NC2=NCCN2C(=S)Nc2c(C)cccc2C)n1 | 5 | -0.3 | -2 | -0.91 | 1
S=c1[nH]nc(CSc2nc3ccccc3s2)n1C1CCCCC1 | 2 | nt | -2 | 30* | -4
O=C(Nc1ccc(N2CCOCC2)cc1)C1(c2ccc(Cl)cc2)CCC1 | 9.9* | 1.4 | 0 | 0.83 | 0
CCC(Sc1nc(N)c(NC(=O)c2ccc(OC)cc2)c(=O)[nH]1)C(=O)O (configuration not stated) | 3 | -0.82 | 1 | 0.17 | -3
CCOC(=O)c1c(C)[nH]c(C(=O)N/N=C/c2cccc(OC)c2)c1C | 20* | nt | 0 | -0.56 | 0
COc1ccc2oc(=O)c(-c3nnc(NCc4ccco4)s3)cc2c1 | 46* | -0.0061 | 6 | -0.66 | 4

Screening results from PubChem.
